Bioassay records as filed in PubChem.
An excerpt weighted towards active compounds, which were near 1.5% of everything screened.
Hsp70 activator = switches on Hsp70 transcription. AID 1203. HeLa Hsp70 promoter luciferase reporter, luminescence; scaled: vehicle 0, proteasome-inhibitor control 100%. activation, % at 10 µM. hit rate 0.04% among 200,000;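 active means activation above the mean across all tested compounds plus 3 SD, cutoff set per campaign, cut at about 5.5% in these data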;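 further: 100% = MG132 at 30 µM as the positive control and 0% = DMSO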
Mdm2 ligase inh = inhibitors of human Mdm2 E3 ubiquitin ligase. AID 1230. signal enhancement, % at 5 µM. hit rate 0.11% among 210,000. Q00987. cell-based MDM2 ubiquitination luciferase reporter, 2 h; 0 = plate control, 100 = twice control, blank-subtracted;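 active means signal enhancement of 30% or more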;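 further: luminescence tracks abundance of the self-degrading MDM2-luciferase fusion protein; higher signal means inhibition of MDM2 E3 ligase activity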
Target sequence (Q00987 whole entry, looked up, the tested form may be a part): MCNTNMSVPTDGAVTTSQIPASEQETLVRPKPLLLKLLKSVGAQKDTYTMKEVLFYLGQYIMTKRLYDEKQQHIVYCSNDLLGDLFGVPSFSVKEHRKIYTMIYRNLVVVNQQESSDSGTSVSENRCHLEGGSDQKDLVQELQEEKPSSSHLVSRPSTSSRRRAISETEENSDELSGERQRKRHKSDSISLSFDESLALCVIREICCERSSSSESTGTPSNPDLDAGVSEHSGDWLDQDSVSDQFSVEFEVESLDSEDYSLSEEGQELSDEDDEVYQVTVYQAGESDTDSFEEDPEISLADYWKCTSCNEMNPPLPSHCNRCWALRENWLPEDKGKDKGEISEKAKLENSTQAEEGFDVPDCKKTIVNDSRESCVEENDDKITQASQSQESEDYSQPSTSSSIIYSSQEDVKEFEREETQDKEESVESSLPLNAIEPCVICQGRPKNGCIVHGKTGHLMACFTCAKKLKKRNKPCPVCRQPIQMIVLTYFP
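Test system: stable mammalian line carrying autodegrading MDM2–luciferase fusion reporter; quantity: 2000 cells in each well; times: 4 h cell settling then 2 h compound exposure, 37 °C; detection: luminescence with SteadyLite reagent, 15 min at room temperature; evaluation: percent signal gain over controls, blank-subtracted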
Calpain2 inh = inhibitors of pig calpain II | purified calpain II, fluorogenic peptide substrate, 30 min | inhibition, % at 16 µM | hit rate 0.37% among 220,000 | AID 1236;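 active means inhibition above about 50%, limit read from the data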
Pf gamet viab = kills late stage P. falciparum gametocytes | P. falciparum stage V gametocytes, ATP luminescence, 24 h | inhibition, % at 10.9 µM | AID 743093 | hit rate 0.065% among 150,000;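 active means inhibition above the mean plus 3 SD of compounds within the control limits, set per campaign, cut at about 38% in these data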;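 further: 0% = DMSO wells and 100% = medium only without gametocytes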
Wee1 stabilizer = blocks degradation of human Wee1 kinase; P30291; HeLa Luc-Wee1K328M stability, luciferase luminescence; 100% = proteasome inhibitor MG132 effect; reporter increase, % at 5 µM; hit rate 1.2% among 220,000;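 active means activation above the mean of all tested compounds plus 3 SD, set per screening run, cut at about 8.8% in these data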;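 further: cells exposed to compound for 20 h before luminescence read; 0% = DMSO alone and 100% = MG132 at 30 µM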
* = called active by the depositor; i = inactive; . = no result given.

SMILES	Hsp70 activator	Mdm2 ligase inh	Calpain2 inh	Pf gamet viab	Wee1 stabilizer
CC1CCCCN1Cc1ccc(N(C)C)cc1 (stereo not given)	0	-38	13	8	-1
COC(=O)c1ccc(CN2CCCC(C(=O)c3ccccc3OC)C2)cc1 (stereo not given)	.	.	.	-11	.
COc1ccc2c(c1)OC[C@H]1[C@H]2N2C(=O)CN(Cc3ccccc3)C(=O)[C@@]2(C)[C@H]1c1ccccc1	.	.	.	-19	.
S=C(NCc1ccc(Cl)cc1)NC1CCN(Cc2ccccc2)CC1	0	-16	54*	-1	1
CC1CCCCN1Cc1cnc(Cl)s1 (stereo not given)	0	2	59*	-7	-2
CC(C)CN(CCOc1cccc(N2C(=O)C3=C(CCCC3)C2=O)c1)CC(C)C	0	-7	34	-9	9.0*
Cc1ccc2c(c1)C=CC(C)(C)S2=O (stereo not given)	0	118*	16	4	2
CC1CCN(Cc2cnc(Cl)s2)CC1	0	7	51*	2	-1
CC1=Nc2cccc([N+](=O)[O-])c2NC(=O)C1	0	-11	21	19	15*
COCCCNC(=O)c1ccccc1Oc1ccccc1	0	.	-32	9	14*
Cc1ccc(/C=C/C(=O)c2ccccc2)cc1	0	-9	13	.	8.9*
Nc1nc(COc2ccc3ccccc3c2)cs1	0	-17	-13	.	9.0*
O=C(Nc1ccc(NC(=O)c2cccc([N+](=O)[O-])c2)cc1)c1cccc([N+](=O)[O-])c1	.	.	.	-7	.
O=C(OCC(=O)c1c[nH]c2ccccc12)C1=COCCO1	0	-18	12	.	11*
COc1ccc(NC(=S)N2CCN(CCN3C(=O)c4cccc5cccc(c45)C3=O)CC2)cc1	0	-11	51*	-21	-2
COc1ccccc1N1CCN(C(=O)c2ccc(CS(=O)(=O)c3ccccc3OC)o2)CC1	0	-18	-16	-12	9.8*
CNC(=O)c1c(Cl)cnn1-c1ccc(C)cc1	0	-16	-12	0	6
CCOc1ccc(CCNC(=O)c2ccc3nc(N4CCOCC4)sc3c2)cc1OCC	.	2	4	4	-5
CC1CCN(c2c(NCc3ccc(C(=O)N4CCN(C5CCCCC5)CC4)cc3)c(=O)c2=O)CC1	0	.	-1	.	3
CCc1ccc(C(=O)CSc2nc3ccccc3c(=O)[nH]2)cc1	0	-9	-28	-15	-1
COc1ccccc1-n1c(SCC(=O)N(C)C)nnc1-c1ccco1	.	.	.	19	.
CC1(C)CC(CCC(=O)Nc2ccc(S(N)(=O)=O)cc2)C(=O)O1 (stereo not given)	-1	-4	14	-4	4
CC(C)Oc1cccc(-c2cc(C(=O)N3CCN(c4ncccn4)CC3)c3ccccc3n2)c1	0	6	-6	-29	9.3*
NC(=O)NC(=O)CC1S/C(=N/N=C2\CSC(=O)N2)NC1=O (stereo not given)	0	-3	-8	13	-4
COc1cc2nc(/C=C/c3cc(OC)c(OC)c(OC)c3)sc2cc1SC	0	0	-257	.	9.7*
SMILES	Hsp70 activator	Mdm2 ligase inh	Calpain2 inh	Pf gamet viab	Wee1 stabilizer
O=C(CCSc1ccccc1)NC1CCCCCC1	0	-15	-15	1	1
COc1cccc(CNS(=O)(=O)c2ccc3c(c2)CCN3C(=O)C2CC2)c1	0	4	12	-14	9.2*
CSc1ncccc1C(=O)Nc1nc2ccc(S(C)(=O)=O)cc2s1	0	-13	-15	-8	8.9*
Cc1ccc(C)c(NS(=O)(=O)c2ccc(NC(=O)CSc3ccc(Cl)cc3)cc2)c1	-1	-4	4	11	-1
C/C(=C\c1ccccc1)C(=O)Nc1nccs1	0	-20	27	-6	-1
Cc1nc2cc(Cl)c(Cl)cc2n1CCCO	.	-19	-22	30	10*
Cc1ccccc1NC(=O)c1ccc(N/N=C/c2ccccc2O)c([N+](=O)[O-])c1	0	-1	55*	24	-4
C=CCc1cccc2cc(C(=O)NCCOC)c(=O)oc12	0	-4	-50	9	-2
C[C@H](NC(=O)c1nc[nH]c1C(=O)NCC(=O)OCc1ccccc1)c1ccccc1	.	.	.	13	.
CCOC(=O)c1c(C)[nH]c(C)c1C(=O)CN1C(=O)NC(CC(C)C)C1=O (stereo not given)	0	5	-28	.	9.4*
CN(C(=O)c1ccc(NC(=O)Cc2cccc(NC(=O)C3CCN(C(=O)C4CCCC4)CC3)c2)cc1)C1CCCC1	.	.	.	14	.
CC(=O)c1c(C)[nH]c(C(=O)OCc2cccc(Cl)c2)c1C	0	-16	54*	-2	1
CCCCCn1c(CN2CCCCC2CC)nc2c1c(=O)n(C)c(=O)n2C (stereo not given)	0	.	.	.	11*
C=CCNC(=S)N/N=C/c1ccc(C)c([N+](=O)[O-])c1	0	-11	52*	.	-1
CCOC(=O)CCNC(=O)N1CCCC(N2CCN(c3ccc(OC)cc3)CC2)C1 (stereo not given)	.	.	.	-1	.
COc1ccc2nc(NCc3ccccc3)[nH]c2c1	0	-10	7	12	2
CCc1c(C)nc(N2CCN(c3ccccc3F)CC2)[nH]c1=O	.	.	.	19	.
CCOc1c(Cl)cc(CNCc2ccccn2)cc1OC	0	-11	-4	-25	9.0*
CC(C)(Cc1ccccc1)/[N+]([O-])=C\c1ccc(C(F)(F)F)cc1	.	.	.	7	.
O=C(N=Nc1c(O)[nH]c2ccc(Cl)cc12)c1cc(-c2cccs2)nc2ccccc12	0	-11	89*	-31	-2
CCCCN(C(=O)NC(=O)Nc1ccccc1C)S(C)(=O)=O	0	24	13	.	29*
COc1ccc(NC(=O)COC(=O)Cc2c[nH]c3ccccc23)cc1OC	0	-6	5	-10	-5
O=C(OCCN1CCCCC1)c1cccc(Cl)c1	.	.	.	4	.
CCC(=O)Nc1ccc(Cl)c(NC(=S)NC(=O)c2cc3ccccc3o2)c1	0	.	51*	20	2
CC(C)N1CCN(Cc2cccn2-c2cccnc2)CC1CCO (stereo not given)	0	1	-42	.	9.6*
SMILES	Hsp70 activator	Mdm2 ligase inh	Calpain2 inh	Pf gamet viab	Wee1 stabilizer
CC(C)(C)OC(=O)NCCC(=O)N/N=C/c1cccc2nccnc12	.	-2	27	-8	9.3*
N#Cc1ccc(C(=O)Nc2nnc(-c3ccccn3)o2)cc1	0	-17	13	-12	9.4*
CCn1c(SCC(=O)c2ccccc2)nnc1-c1cnccn1	0	-12	9	-21	2
CCOC(=O)c1cccc(COC(=O)c2cccc(-c3nnc(-c4ccccc4)o3)c2)c1	0	-31	-9	-19	9.7*
O=C(O/N=C1\CCS(=O)(=O)c2sccc21)c1ccc(F)cc1	0	0	60*	17	-4
Cc1ccc(S(=O)(=O)Nc2ccc(O)c(Sc3ncn[nH]3)c2)cc1	0	-9	-14	.	-2
O=C(N/N=C/c1ccco1)c1ccncc1	0	-15	5	-23	15*
Cc1ccc(/C=N/Nc2cc(C)nc(NCc3ccccc3)n2)cc1	.	-12	37	11	1
